# Source: ChEMBL document CHEMBL2346540 (J Med Chem, 2013)
# Key:
# Type in all cases: ADME
# Cytochrome P450 3A4 [1] = target: T1, Cytochrome P450 3A4 (Homo sapiens, UniProt P08684); assay: Binding affinity to C-terminal His-tagged wild type CYP3A4 (unknown origin) expressed in Escherichia coli assessed as spectral changes by spectrophotometric analysis relative to control
# Procedure, shortened: (§1)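 Spectrophotometric titration of purified enzyme with small aliquots of ligand in DMSO (final solvent ≤2%) in 50 mM phosphate, pH 7.4, 20% glycerol, 1 mM dithiothreitol; spectra recorded at room temperature and spectral dissociation constant Ks derived from absorbance change vs ligand concentration.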
# Cytochrome P450 3A4 [2] = target: T2, Cytochrome P450 3A4 (Homo sapiens, UniProt P08684, S119A); assay: Binding affinity to CYP3A4 (3-22)-deleted S119A mutant (unknown origin) expressed in Escherichia coli assessed as increase in melting temperature by spectrophotometric analysis (reference value: 53.5 +/- 0.1 degC)
# T2 sequence (P08684 2-503 S119A limits assumed): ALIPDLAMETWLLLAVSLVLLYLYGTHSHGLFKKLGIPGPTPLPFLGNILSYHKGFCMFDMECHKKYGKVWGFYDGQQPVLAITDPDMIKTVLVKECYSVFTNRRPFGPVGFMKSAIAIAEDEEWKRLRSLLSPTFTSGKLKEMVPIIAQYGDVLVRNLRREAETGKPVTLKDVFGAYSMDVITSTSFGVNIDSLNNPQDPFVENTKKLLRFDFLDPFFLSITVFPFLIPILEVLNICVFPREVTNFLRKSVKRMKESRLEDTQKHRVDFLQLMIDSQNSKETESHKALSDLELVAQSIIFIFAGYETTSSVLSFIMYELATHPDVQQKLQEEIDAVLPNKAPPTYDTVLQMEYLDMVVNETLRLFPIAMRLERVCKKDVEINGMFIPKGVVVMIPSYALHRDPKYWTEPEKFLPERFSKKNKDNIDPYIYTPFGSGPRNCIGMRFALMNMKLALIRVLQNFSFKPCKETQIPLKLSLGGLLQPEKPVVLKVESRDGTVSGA
# Cytochrome P450 3A4 [3] = target: T1, Cytochrome P450 3A4; assay: Inhibition of C-terminal His-tagged wild type CYP3A4 (unknown origin)-mediated hydroxylation of 7-benzyloxy-4-trifluoromethylcoumarin expressed in Escherichia coli after 5 mins by fluorimetric analysis
# Procedure, shortened: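 Reconstituted system at room temperature: CYP3A4 (0.3 μM) with rat CPR (0.6 μM) in 25 mM phosphate, pH 7.4, 3 mM MgCl2, preincubated 5 min with inhibitor with or without 100 μM NADPH, then 50 μM BFC added.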
# Cytochrome P450 3A4 [4] = target: T1, Cytochrome P450 3A4; assay: Binding affinity to C-terminal His-tagged wild type CYP3A4 (unknown origin) expressed in Escherichia coli assessed as increase in melting temperature by spectrophotometric analysis (reference value: 52.1 +/- 0.1 degC)
# Cytochrome P450 3A4 [5] = target: T2, Cytochrome P450 3A4; assay: Binding affinity to CYP3A4 (3-22)-deleted S119A mutant (unknown origin) expressed in Escherichia coli by stopped flow assay
# Cytochrome P450 3A4 [6] = target: T1, Cytochrome P450 3A4; assay: Binding affinity to C-terminal His-tagged wild type CYP3A4 (unknown origin) expressed in Escherichia coli assessed as rate constant of fast phase of reaction by stopped flow assay
# Cytochrome P450 3A4 [7] = target: T2, Cytochrome P450 3A4; assay: Binding affinity to CYP3A4 (3-22)-deleted S119A mutant (unknown origin) expressed in Escherichia coli by spectrophotometric analysis; conditions: read-out: Ks; procedure, shortened: as §1
# Cytochrome P450 3A4 [8] = target: T1, Cytochrome P450 3A4; assay: Binding affinity to C-terminal His-tagged wild type CYP3A4 (unknown origin) expressed in Escherichia coli by spectrophotometric analysis; conditions: read-out: Ks; procedure, shortened: as §1
# Cytochrome P450 3A4 [9] = target: T1, Cytochrome P450 3A4; assay: Binding affinity to C-terminal His-tagged wild type CYP3A4 (unknown origin)-bromoergocryptine complex expressed in Escherichia coli by spectrophotometric analysis; conditions: read-out: Ks
# Cytochrome P450 3A4 [10] = target: T1, Cytochrome P450 3A4; assay: Ratio of ritonavir Ks to compound Ks for C-terminal His-tagged wild type CYP3A4 (unknown origin)
# Cytochrome P450 3A4 [11] = target: T1, Cytochrome P450 3A4; assay: Ratio of compound binding constant to ritonavir binding constant for C-terminal His-tagged wild type CYP3A4 (unknown origin)
# CYP3A4 = CYP3A4 (Homo sapiens, UniProt P08684); assay: Ratio of ritonavir IC50 to compound IC50 for C-terminal His-tagged wild type CYP3A4 (unknown origin); conditions: read-out: Ratio IC50
# Chain of CYP3A4 (P08684 whole entry): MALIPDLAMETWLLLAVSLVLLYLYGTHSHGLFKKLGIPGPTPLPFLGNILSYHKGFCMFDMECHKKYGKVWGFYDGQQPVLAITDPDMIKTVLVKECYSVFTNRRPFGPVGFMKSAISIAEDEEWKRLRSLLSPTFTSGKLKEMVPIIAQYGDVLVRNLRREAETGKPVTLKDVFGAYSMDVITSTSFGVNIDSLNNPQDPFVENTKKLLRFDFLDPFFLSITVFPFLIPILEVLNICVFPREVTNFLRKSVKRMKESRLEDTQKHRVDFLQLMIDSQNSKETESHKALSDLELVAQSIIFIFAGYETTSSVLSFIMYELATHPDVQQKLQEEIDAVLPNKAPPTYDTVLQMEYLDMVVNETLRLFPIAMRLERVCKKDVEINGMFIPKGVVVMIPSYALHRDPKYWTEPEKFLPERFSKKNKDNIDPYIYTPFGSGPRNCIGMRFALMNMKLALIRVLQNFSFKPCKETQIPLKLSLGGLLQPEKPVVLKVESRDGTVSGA
# T1 sequence (P08684 whole entry): as above
SMILES,Activity (Cytochrome P450 3A4 [1]),Tm (Cytochrome P450 3A4 [2]) [°C],IC50 (Cytochrome P450 3A4 [3]) [µM],Tm (Cytochrome P450 3A4 [4]) [°C],K (Cytochrome P450 3A4 [5]) [s⁻¹],K (Cytochrome P450 3A4 [6]) [s⁻¹],Kd (Cytochrome P450 3A4 [7]) [µM],Kd (Cytochrome P450 3A4 [8]) [µM],Kd (Cytochrome P450 3A4 [9]) [µM],Ratio (Cytochrome P450 3A4 [10]),Ratio (Cytochrome P450 3A4 [11]),selectivity ratio (CYP3A4)
CC(C)c1nc(CN(C)C(=O)N[C@H](C(=O)N[C@H](CC[C@H](Cc2ccccc2)NC(=O)OCc2cnco2)Cc2ccccc2)C(C)C)cs1,60%,53.2,3.4,54.8,0.2,2.2,0.97,0.57,–,–,–,–
CC(C)c1nc(CN(C)C(=O)N[C@H](C(=O)N[C@H](CC[C@H](Cc2ccccc2)NC(=O)OCc2cccnc2)Cc2ccccc2)C(C)C)cs1,Active,55.6,0.13,57.2,0.32,7,0.065,0.025,0.005,2,5,–
CC(C)c1nc(CN(C)C(=O)N[C@H](C(=O)N[C@H](CC[C@H](Cc2ccccc2)NC(=O)OCc2cnc[nH]2)Cc2ccccc2)C(C)C)cs1,Not Active,55.5,0.28,56.5,0.17,1.9,0.067,0.022,–,2,–,2
